Data from ChEMBL document CHEMBL3393033, “6-(Azaindol-2-yl)pyridine-3-sulfonamides as potent and selective inhibitors targeting hepatitis C virus NS4B” (Bioorg Med Chem Lett, 2015).
Activity calls are given as the source filed them. No cut-off for these calls is given here.

Columns and labels:
Hepatitis C virus [1] = assay: Antiviral activity against genotype 1b Hepatitis C virus bicistronic replicon Con1 infected in human HuH7 cells after 3 days by RT-PCR analysis; assay type: functional, cell-based, Hepacivirus hominis; settings: genotype 1b Con1, Huh-7, 72 h
In short: (§1)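 Huh7 cells carrying a genotype 1b (Con1) bicistronic HCV replicon seeded at 5000 cells/well. Compound added at a final DMSO concentration of 0.5%, then incubated at 37°C for 3 days. Replicon RNA, and GAPDH RNA as the endogenous selectivity control, quantified by real-time RT-PCR. Values are the average of at least two independent determinations.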

[2] = Toxicity in human HuH7 cells infected with genotype 1b Hepatitis C virus bicistronic replicon Con1 assessed as reduction in GAPDH RNA after 3 days by RT-PCR analysis; assay type: cell-based, Huh-7; in short: as §1
[3] = AUC (0 to 6 hrs) in Sprague-Dawley rat plasma at 10 mg/kg, po administered as single dose by LC-MS/MS analysis; assay type: ADME, organism-based; set-up: time < 6 hr, dose 10 mg/kg, route oral
In short: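 Male Sprague Dawley rats (n = 2) were dosed once orally at 10 mg/kg. Compound was lyophilized from acetonitrile/water (1:1) and given as a suspension in 0.4% hydroxypropyl methylcellulose. Plasma was sampled at 30 min and at 1, 2, 3, 4 and 6 h post-dose for LC-MS/MS. AUC is over 0–6 h.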

[4] = Ratio of plasma concentration in Sprague-Dawley rat at 10 mg/kg, po administered as single dose after 6 hrs to EC50 for genotype 1b Hepatitis C virus bicistronic replicon Con1 infected in human HuH7 cells; assay type: ADME, organism-based, Huh-7; set-up: dose 10 mg/kg, route oral; settings: in vivo
In short: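 Male Sprague Dawley rats (n = 2) received a single 10 mg/kg oral dose in 0.4% hydroxypropyl methylcellulose suspension. Plasma concentration at 6 h post-dose was measured by LC-MS/MS and divided by the Con1 1b replicon EC₅₀ from the Huh7 RT-PCR assay.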

[5] = Ratio of drug level in liver to plasma Sprague-Dawley rat plasma at 10 mg/kg, po administered as single dose by LC-MS/MS analysis; assay type: ADME, organism-based; set-up: dose 10 mg/kg, route oral
In short: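 Male Sprague Dawley rats (n = 2) received 10 mg/kg orally as a suspension in 0.4% hydroxypropyl methylcellulose, after lyophilization from acetonitrile/water (1:1). Liver and plasma concentrations were measured at 6 h post-dose by LC-MS/MS and expressed as a liver/plasma ratio.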

[6] = AUC (0 to 24 hrs) in dog plasma at 2 mg/kg, po by LC-MS/MS analysis; assay type: ADME, organism-based, Canis lupus familiaris; set-up: time < 24 hr, dose 2 mg/kg, route oral
In short: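 Male beagle dogs (n = 2) were dosed orally at 2 mg/kg. Compound was lyophilized from acetonitrile/water (1:1) and given as a suspension in 0.4% hydroxypropyl methylcellulose. Plasma was collected at 30 min and at 1, 2, 4, 8 and 24 h for LC-MS/MS.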

[7] = Ratio of plasma concentration in po dosed dog at 8 hrs to EC50 for genotype 1b Hepatitis C virus bicistronic replicon Con1 infected in human Huh7 cells; assay type: ADME, organism-based, Huh-7; settings: in vivo
In short: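 Dogs: male beagles (n = 2) dosed orally at 2 mg/kg as a suspension in 0.4% hydroxypropyl methylcellulose. Plasma concentration at 8 h post-dose was measured by LC-MS/MS and divided by the replicon 1b EC₅₀.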

[8] = Ratio of plasma concentration in po dosed monkey at 8 hrs to EC50 for genotype 1b Hepatitis C virus bicistronic replicon Con1 infected in human Huh7 cells; assay type: ADME, organism-based, Huh-7; settings: in vivo
In short: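 Monkeys: male cynomolgus (n = 2) dosed orally at 3 mg/kg as a suspension in 0.4% hydroxypropyl methylcellulose. Plasma level at 8 h post-dose was measured by LC-MS/MS and expressed relative to the replicon 1b EC₅₀.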

[9] = AUC (0 to 24 hrs) in monkey at 3 mg/kg, po by LC-MS/MS analysis; settings: cynomolgus monkey, plasma
Hepacivirus hominis [10] = assay: Inhibition of Hepatitis C virus NS3 protease up to 10000 nM
Hepacivirus hominis [11] = assay: Inhibition of Hepatitis C virus NS5B polymerase up to 10000 nM
Hepatitis C virus [12] = assay: Antiviral activity against HCV genotype 1b Con1 replicon cells expressing NS4B F98C mutant grown under serial passage in presence of 1x to 30x EC90 level of compound assessed as reduction in replicon RNA levels relative to wild type HCV genotype 1b Con1; assay type: functional, Hepacivirus hominis
Hepatitis C virus [13] = assay: Antiviral activity against HCV genotype 1b Con1 replicon cells expressing NS4B V105M mutant grown under serial passage in presence of 1x to 30x EC90 level of compound assessed as reduction in replicon RNA levels relative to wild type HCV genotype 1b Con1; assay type: functional, Hepacivirus hominis

SMILES	EC50 (Hepatitis C virus [1]) [nM]	IC50 at 3 days [2] [nM]	AUC(0-t) at 6 h [3] [µM·h]	Ratio [4]	Kp [5]	other results
CC(C)Oc1cnc2c(c1)c(C#N)c(-c1ccc(S(=O)(=O)N[C@@H](C)C(F)(F)F)cn1)n2C1CCC1	7600	> 10000	–	–	–	–
CCc1cnc2c(c1)c(C#N)c(-c1ccc(S(=O)(=O)N[C@@H](C)C(F)(F)F)cn1)n2C1CCC1	15	> 5160	2.63	27	13	–
C[C@H](NS(=O)(=O)c1ccc(-c2c(C#N)c3cc(F)cnc3n2C2CCC2)nc1)C(F)(F)F	46	> 10000	8.78	23	6	–
C[C@H](NS(=O)(=O)c1ccc(-c2c(C#N)c3cnc(Cl)cc3n2C2CCC2)nc1)C(F)(F)F	260	1310	–	–	–	–
COc1ncc2c(C#N)c(-c3ccc(S(=O)(=O)N[C@@H](C)C(F)(F)F)cn3)n(C3CCC3)c2n1	240	> 10000	–	–	–	–
CCCOc1cnc2c(c1)c(C#N)c(-c1ccc(S(=O)(=O)N[C@@H](C)C(F)(F)F)cn1)n2C1CCC1	2150	> 10000	–	–	–	–
C[C@H](NS(=O)(=O)c1ccc(-c2c(C#N)c3cc(Cl)cnc3n2C2CCCC2)nc1)C(F)(F)F	27	> 10000	6.84	40	19	AUC(0-t) at 24 h [6]: 2.07 µM·h; Ratio [7]: 2; Ratio [8]: 0.3; AUC(0-t) at 24 h [9]: 0.29 µM·h
Cc1cc2c(C#N)c(-c3ccc(S(=O)(=O)N[C@@H](C)C(F)(F)F)cn3)n(C3CCC3)c2cn1	1400	> 10000	–	–	–	–
COc1cnc2c(c1)c(C#N)c(-c1ccc(S(=O)(=O)N[C@@H](C)C(F)(F)F)cn1)n2CC1CC1	300	7900	–	–	–	–
Cc1cnc2c(c1)c(C#N)c(-c1ccc(S(=O)(=O)N[C@@H](C)C(F)(F)F)cn1)n2C1CCC1	13	> 10000	6.92	55	9	AUC(0-t) at 24 h [6]: 5.67 µM·h; Ratio [7]: 14; Ratio [8]: 1; AUC(0-t) at 24 h [9]: 0.641 µM·h
C[C@H](NS(=O)(=O)c1ccc(-c2c(C#N)c3cc(Cl)cnc3n2C2CCC2)nc1)C(F)(F)F	17	> 10000	2.39	22	23	AUC(0-t) at 24 h [6]: 4.08 µM·h; Ratio [7]: 12; Ratio [8]: 2; AUC(0-t) at 24 h [9]: 1.03 µM·h
C[C@H](NS(=O)(=O)c1ccc(-c2c(C#N)c3cc(C4CC4)cnc3n2C2CCC2)nc1)C(F)(F)F	40	> 10000	10.2	32	11	–
C[C@H](NS(=O)(=O)c1ccc(-c2c(C#N)c3ccc(Cl)nc3n2C2CCC2)nc1)C(F)(F)F	700	6300	–	–	–	–
COc1cnc2c(c1)c(C#N)c(-c1ccc(S(=O)(=O)N[C@@H](C)C(F)(F)F)cn1)n2C1CCCC1	150	> 10000	–	–	–	–
Cc1cnc2c(C#N)c(-c3ccc(S(=O)(=O)N[C@@H](C)C(F)(F)F)cn3)n(C3CCC3)c2c1	119	> 10000	–	–	–	–
COc1cnc2c(c1)c(C#N)c(-c1ccc(S(=O)(=O)N[C@@H](C)C(F)(F)F)cn1)n2C1CCC1	27	> 9000	7.61	30	14	AUC(0-t) at 24 h [6]: 4.18 µM·h; Ratio [7]: 6; Ratio [8]: 4; inhibition (Hepacivirus hominis [10]): inactive; inhibition (Hepacivirus hominis [11]): inactive; fold change (FC) (Hepatitis C virus [12]): 25; fold change (FC) (Hepatitis C virus [13]): 17; AUC(0-t) at 24 h [9]: 2.28 µM·h
COc1ccc2c(C#N)c(-c3ccc(S(=O)(=O)N[C@@H](C)C(F)(F)F)cn3)n(C3CCC3)c2n1	960	9700	–	–	–	–
C[C@H](NS(=O)(=O)c1ccc(-c2c(C#N)c3ncc(Cl)cc3n2C2CCC2)nc1)C(F)(F)F	94	2500	–	–	–	–
C[C@H](NS(=O)(=O)c1ccc(-c2c(C#N)c3cccnc3n2C2CCC2)nc1)C(F)(F)F	217	> 10000	–	–	–	–
Cc1cc2c(cn1)c(C#N)c(-c1ccc(S(=O)(=O)N[C@@H](C)C(F)(F)F)cn1)n2C1CCC1	230	> 10000	–	–	–	–
C[C@H](NS(=O)(=O)c1ccc(-c2c(C#N)c3cc(Cl)ncc3n2C2CCC2)nc1)C(F)(F)F	530	> 10000	–	–	–	–
Cc1cnc2c(c1)c(C#N)c(-c1ncc(S(=O)(=O)N[C@@H](C)C(F)(F)F)cn1)n2C1CCC1	160	> 10000	–	–	–	–
C[C@H](NS(=O)(=O)c1ccc(-c2c(C#N)c3cc(C(F)(F)F)cnc3n2C2CCC2)nc1)C(F)(F)F	2	> 10000	5.83	503	44	AUC(0-t) at 24 h [6]: 8.16 µM·h; Ratio [7]: 125; Ratio [8]: 105; AUC(0-t) at 24 h [9]: 5.44 µM·h
C[C@H](NS(=O)(=O)c1ccc(-c2c(C#N)c3cc(Cl)cnc3n2CC2CC2)nc1)C(F)(F)F	39	> 10000	–	–	–	–
C[C@H](NS(=O)(=O)c1ccc(-c2c(C#N)c3cnc(OC(F)F)nc3n2C2CCC2)nc1)C(F)(F)F	970	> 10000	–	–	–	–
C[C@H](NS(=O)(=O)c1ccc(-c2c(C#N)c3cc(OC(F)F)cnc3n2C2CCC2)nc1)C(F)(F)F	50	> 10000	9.37	36	7	–
CCOc1cnc2c(c1)c(C#N)c(-c1ccc(S(=O)(=O)N[C@@H](C)C(F)(F)F)cn1)n2C1CCC1	200	> 10000	–	–	–	–
Cc1cnc2c(c1)c(C#N)c(-c1ccc(S(=O)(=O)N[C@@H](C)C(F)(F)F)cc1)n2C1CCC1	87	> 10000	–	–	–	–
Cc1ccc2c(C#N)c(-c3ccc(S(=O)(=O)N[C@@H](C)C(F)(F)F)cn3)n(C3CCC3)c2n1	87	> 10000	–	–	–	–
